High-throughput results from PubChem BioAssay.
STAT1 activator: STAT1 signaling activation; NIH 3T3 STAT1-luciferase reporter, IFN-gamma, luminescence; 100% = IFN-gamma alone, no compound; AID 932; activation (% of control), % at 5.5 µM; 200,000 tested, 2.6% active;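 active means activation above the screen-wide mean activation plus 3 SD, cut at about 130% in these data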;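 further: raw ratio to IFN-gamma control signal so 100% means no change and 0% no light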
APP 5'UTR act: activates APP 5'UTR luciferase reporter | SH-SY5Y APP 5'UTR luciferase reporter, luminescence; zero percent = DMSO vehicle wells | AID 1276 | 190,000 tested, 1% active | activation, % at 2 µM;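 active means activation above a set limit, based on mean plus 3 SD of controls, cut at about 140% in these data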
STAT1 blocker: inhibitors of IFN-gamma induced STAT1 signaling. 200,000 tested, 0.35% active. NIH 3T3 STAT1-luciferase reporter, luminescence. inhibition, % at 5.5 µM;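 active means inhibition above a set limit, the mean inhibition across all tested compounds plus 3 SD, cut at about 34% in these data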;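 further: 0% = IFN-gamma with DMSO and 100% = IFN-gamma with 300 µM nifuroxazide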
STAT3 act: increases IL-6 driven STAT3 reporter signal; 190,000 tested, 0.91% active; activation (% of control), % at 5.6 µM; U3A cells, IL-6 STAT3-luciferase reporter, luminescence; 100% = signal with IL-6 EC80 alone;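 active means activation above the screen-wide mean of compound activation plus 3 SD, cut at about 130% in these data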;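 further: 0% = background luminescence of wells with medium and substrate only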
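Test system: Human STAT1-deficient U3A cells with stable STAT3-luciferase reporter | Also added: Interleukin-6, 33 ng/mL | Timing: Compound pre-incubation 1 h before IL-6, then 6 h stimulation at 37 °C | Technique: Luciferase reporter luminescence | Read-out: Percent of IL-6-only median luminescence | Benchmarks: IL-6-only wells as 100% reference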
STAT3 blocker: STAT3 signaling inhibition. U3A cells, IL-6 STAT3-luciferase reporter, luminescence; host cell line lacks STAT1. inhibition, % at 5.5 µM. 190,000 tested, 0.89% active. AID 862;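 active means inhibition above the mean inhibition across all screened compounds plus 3 SD, cut at about 44% in these data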;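 further: 0% = DMSO only wells and 100% = 100 µM nifuroxazide control wells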
NF-kB expr up: raises NF-kB expression in human neuronal cells | NF-kB reporter expression; stronger effect = higher value | fold change at 12.5 µM | 190,000 tested, 1.6% active | AID 1239; in the data active means fold change above about 3.3
An asterisk follows results filed as active. Only some compounds are listed: those with a hit (about 5.1% of all), similar ones and a draw of the others.

Results for CC1CCCC/C1=N\NC(=S)Nc1cccnc1 (stereo not drawn) ?
STAT1 activator: 102.5; APP 5'UTR act: 25.7; STAT1 blocker: -3.8; STAT3 act: 97.2; STAT3 blocker: 5.0; NF-kB expr up: 4.86*

What do the screens show for `O=C(Nc1ccc2c(c1)OCO2)c1cnn2cccnc12`?
STAT1 activator: 130.5*; APP 5'UTR act: 101.3; STAT1 blocker: -33.0; STAT3 act: 94.0; STAT3 blocker: 10.8; NF-kB expr up: 3.23

Results for Cc1ccc(-n2ncc3c(SCc4cccc(C)c4)ncnc32)cc1 ?
STAT1 activator: 104.2; APP 5'UTR act: 36.5; STAT1 blocker: -4.5; STAT3 act: 99.5; STAT3 blocker: -0.9; NF-kB expr up: 1.25

How did CC1(C)CC(=O)C2=C(C1)OC(c1ccc(O)cc1)C(C#N)=C2N (stereo not drawn) do in these assays?
STAT1 activator: 94.6; APP 5'UTR act: -13.9; STAT1 blocker: 6.2; STAT3 act: 103.7; STAT3 blocker: -1.6; NF-kB expr up: 0.99

What do the screens show for `Cc1cc2oc(=O)cc(CN3CCC(C)CC3)c2cc1Cl`?
STAT1 activator: 100.1; APP 5'UTR act: 0.9; STAT1 blocker: -0.1; STAT3 act: 102.2; STAT3 blocker: 2.5; NF-kB expr up: 1.77

What do the screens show for `NC(=O)CSc1nc2ccccc2c(=O)n1Cc1ccco1`?
STAT1 activator: 98.5; APP 5'UTR act: 11.6; STAT1 blocker: 0.6; STAT3 act: 97.9; STAT3 blocker: 4.6; NF-kB expr up: 1

How did CC(OC(=O)CCc1nc2ccccc2c(=O)[nH]1)C(=O)c1ccc(C(C)(C)C)cc1 (stereo not drawn) do in these assays?
STAT1 activator: 107.7; APP 5'UTR act: 19.9; STAT1 blocker: -8.6; STAT3 act: 97.7; STAT3 blocker: 2.6; NF-kB expr up: 5.75*

What do the screens show for `CN1C(=O)C(C(=O)Nc2ccccc2F)c2ccccc21` (stereo not drawn)?
STAT1 activator: 96.1; APP 5'UTR act: -2.1; STAT1 blocker: 4.4; STAT3 act: 88.9; STAT3 blocker: 16.9; NF-kB expr up: 1.05

Results for Cc1ccc(S(=O)(=O)N(CC(=O)N/N=C/c2cccc(Cl)c2)c2cccc3cccnc23)cc1 ?
STAT1 activator: 92.4; APP 5'UTR act: -7.9; STAT1 blocker: 8.2; STAT3 act: 104.2; STAT3 blocker: 1.2; NF-kB expr up: 1

What do the screens show for `Nn1cnnc1SCC(=O)Nc1ccc(C2CCCCC2)cc1`?
STAT1 activator: 116.2; APP 5'UTR act: 19.1; STAT1 blocker: -18.6; STAT3 act: 106.7; STAT3 blocker: -1.4; NF-kB expr up: 2.14

How did O=C(Nc1ccc2c(c1)OCO2)Nc1ccc2c(c1)OCO2 do in these assays?
STAT1 activator: 141.2*; APP 5'UTR act: 135.6*; STAT1 blocker: -47.2; STAT3 act: 97.6; STAT3 blocker: 6.5; NF-kB expr up: 2.06

How did CN(C)c1ccc(NC(=O)Nc2cccc(Cl)c2)cc1 do in these assays?
STAT1 activator: 135.3*; APP 5'UTR act: 180.7*; STAT1 blocker: -38.2; STAT3 act: 96.9; STAT3 blocker: 7.9; NF-kB expr up: 7.22*

How did CN1CCN(CC(=O)N(C)c2nc(-c3ccccc3)cs2)CC1 do in these assays?
STAT1 activator: 133.8*; APP 5'UTR act: 105.5; STAT1 blocker: -36.3; STAT3 act: 110.6; STAT3 blocker: -9.0; NF-kB expr up: 1.43

How did COc1cc(C(=O)Nc2ccc(N(C)C)cc2)cc(OC)c1OC do in these assays?
STAT1 activator: 133.2*; APP 5'UTR act: 47.3; STAT1 blocker: -36.3; STAT3 act: 108.8; STAT3 blocker: -3.0; NF-kB expr up: 1.33

How did Cc1ccsc1C1NC(=O)c2c(sc3c2CCCC3)N1 (stereo not drawn) do in these assays?
STAT1 activator: 133.2*; APP 5'UTR act: 82.5; STAT1 blocker: -34.8; STAT3 act: 107.6; STAT3 blocker: -2.3; NF-kB expr up: 1.8

Results for O=C(O)c1ccc(N/N=C/c2ccc3c(c2)OCO3)cc1 ?
STAT1 activator: 13.2; APP 5'UTR act: -31.0; STAT1 blocker: 93.1*; STAT3 act: 33.5; STAT3 blocker: 79.8*; NF-kB expr up: 0.66

Results for COc1ccc(/C=N/NC(=O)c2ccc(Br)o2)cc1Cn1cc([N+](=O)[O-])cn1 ?
STAT1 activator: 115.0; APP 5'UTR act: 2.9; STAT1 blocker: -15.8; STAT3 act: 108.0; STAT3 blocker: -11.5; NF-kB expr up: 1.07

What do the screens show for `CCc1nc(N2CCOCC2)c(C#N)c2c1CCCC2`?
STAT1 activator: 93.7; APP 5'UTR act: 0.8; STAT1 blocker: 6.9; STAT3 act: 106.2; STAT3 blocker: -4.2; NF-kB expr up: 0.95

How did CCOC(=O)Nc1ccc2c(C)cc(=O)oc2c1 do in these assays?
STAT1 activator: 109.5; APP 5'UTR act: 37.3; STAT1 blocker: -10.2; STAT3 act: 94.3; STAT3 blocker: 10.4; NF-kB expr up: 2.39

Results for C/C(=N\Nc1cccc2cccnc12)c1ccccn1 ?
STAT1 activator: 60.5; APP 5'UTR act: 271.6*; STAT1 blocker: 41.3*; STAT3 act: 48.1; STAT3 blocker: 68.1*; NF-kB expr up: 0.97

What do the screens show for `COc1ccc(CNc2nc(NCc3ccc(OC)cc3)n(C(=O)c3ccncc3)n2)cc1`?
STAT1 activator: 99.6; APP 5'UTR act: 11.5; STAT1 blocker: -1.1; STAT3 act: 101.6; STAT3 blocker: 2.5; NF-kB expr up: 0.9

What do the screens show for `CC1=C(C(N)=O)C(c2ccccn2)n2nc(SCc3ccccc3Cl)nc2N1` (stereo not drawn)?
STAT1 activator: 99.7; APP 5'UTR act: 3.0; STAT1 blocker: 0.4; STAT3 act: 108.0; STAT3 blocker: -7.1; NF-kB expr up: 0.81

Results for COCC(=O)N1CCC(Oc2ccc(C(=O)NCc3cnc(C)cn3)cc2)CC1 ?
STAT1 activator: 104.7; APP 5'UTR act: 25.8; STAT1 blocker: -6.1; STAT3 act: 101.1; STAT3 blocker: 10.1; NF-kB expr up: 1.25

How did NC(=O)c1ccc(NC(=O)c2ccc3c(c2)OCO3)cc1 do in these assays?
STAT1 activator: 138.9*; APP 5'UTR act: 37.7; STAT1 blocker: -42.1; STAT3 act: 115.9; STAT3 blocker: -22.8; NF-kB expr up: 2.47

Results for O=C(Nc1ccc2c(c1)OCO2)OCc1ccccc1 ?
STAT1 activator: 134.6*; APP 5'UTR act: 140.3*; STAT1 blocker: -37.5; STAT3 act: 99.0; STAT3 blocker: 6.1; NF-kB expr up: 5.13*

Results for O=C(O)c1ccccc1C(=O)NNc1cccc(Cl)n1 ?
STAT1 activator: 115.8; APP 5'UTR act: 155.2*; STAT1 blocker: -19.0; STAT3 act: 100.2; STAT3 blocker: 4.3; NF-kB expr up: 1.27

Results for CC(C)C(=O)Nc1ccccc1C(=O)OCC(=O)c1ccc2c(c1)OCCO2 ?
STAT1 activator: 138.9*; APP 5'UTR act: 30.8; STAT1 blocker: -42.7; STAT3 act: 102.1; STAT3 blocker: -7.7; NF-kB expr up: 0.85

How did Cc1cccc(OCCN2C(=O)c3ccccc3C2=O)c1 do in these assays?
STAT1 activator: 140.2*; APP 5'UTR act: 18.0; STAT1 blocker: -46.0; STAT3 act: 108.8; STAT3 blocker: -5.4; NF-kB expr up: 1.88

What do the screens show for `O=C(CSc1nnnn1-c1ccccc1)Nc1nc(-c2ccccc2)ns1`?
STAT1 activator: 100.6; APP 5'UTR act: 4.7; STAT1 blocker: -0.7; STAT3 act: 98.1; STAT3 blocker: 4.9; NF-kB expr up: 1.12
